≈ marks a conversion by molar mass, not a printed value. Calls of active or inactive are those of the source. The rule behind the calls is not given here.
Tests used:
Leishmania donovani [1] = assay: Antileishmanial activity against Leishmania donovani MHOM/IN/80/DD8 promastigote forms harboring luciferase gene at 25 uM after 72 hrs by Steady-Glo reagent based luminescence assay relative to control; assay type: functional; conditions: MHOM/IN/80/DD8, 72 h, read-out: GI
Procedure, shortened: (§1)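 Exponential-phase Dd8-Luc promastigotes at 1×10^6/mL in M199 with 10% FBS, 24 °C, given 50 and 25 µM for 72 h. Vehicle 0.1% DMSO. Steady-Glo added 1:1, luminescence (RLU) read. IC50 from four-parameter Hill regression, derived only where inhibition exceeded 90%. Means of at least three independent experiments.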

Leishmania donovani [2] = assay: Antileishmanial activity against Leishmania donovani MHOM/IN/80/DD8 promastigote forms harboring luciferase gene at 50 uM after 72 hrs by Steady-Glo reagent based luminescence assay relative to control; assay type: functional; conditions: MHOM/IN/80/DD8, 72 h, read-out: GI; procedure, shortened: as §1
Leishmania donovani [3] = assay: Antileishmanial activity against Leishmania donovani MHOM/IN/80/DD8 amastigote forms harboring luciferase gene infected in mouse J774 cells at 25 uM after 72 hrs by Steady-Glo reagent based luminescence assay relative to control; assay type: functional; conditions: MHOM/IN/80/DD8, J774, 72 h, read-out: GI
Procedure, shortened: (§2)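 Stationary-phase luciferase-expressing Dd8 promastigotes infected into J774 macrophages (4×10^4/mL seeded, 24 h, 37 °C, 5% CO2) at 1:8 macrophage:parasite for 24 h. Non-internalised parasites washed off. Compounds added at 50 and 25 µM in RPMI/10% FBS for 72 h. Lysis with Steady-Glo luciferin reagent plus PBS, luminescence read. Inhibition relative to untreated infected controls.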

Leishmania donovani [4] = assay: Antileishmanial activity against Leishmania donovani MHOM/IN/80/DD8 amastigote forms harboring luciferase gene infected in mouse J774 cells at 50 uM after 72 hrs by Steady-Glo reagent based luminescence assay relative to control; assay type: functional; conditions: MHOM/IN/80/DD8, J774, 72 h, read-out: GI; procedure, shortened: as §2
Leishmania donovani [5] = assay: Antileishmanial activity against Leishmania donovani MHOM/IN/80/DD8 promastigote forms harboring luciferase gene after 72 hrs by Steady-Glo reagent based luminescence assay; assay type: functional; conditions: MHOM/IN/80/DD8, 72 h; procedure, shortened: as §1
Leishmania donovani [6] = assay: Antileishmanial activity against Leishmania donovani MHOM/IN/80/DD8 amastigote forms harboring luciferase gene infected in mouse J774 cells after 72 hrs by Steady-Glo reagent based luminescence assay; assay type: functional, cell-based; conditions: MHOM/IN/80/DD8, J774, 72 h
[7] = Cytotoxicity against mouse J774 cells assessed as reduction in cell viability after 72 hrs by MTT assay; assay type: cell-based
Procedure, shortened: (§3)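 Vero and J774 cells seeded at 1×10^5 per well for 24 h, then exposed 72 h to seven two-fold dilutions from 500 to 7.81 μM. MTT solution (5 mg/mL stock) added for 2 h at 37 °C, formazan dissolved in DMSO and read at 540 nm. CC50 derived by the Huber and Koella method.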

[8] = Cytotoxicity against African green monkey Vero cells assessed as reduction in cell viability after 72 hrs by MTT assay; assay type: cell-based; conditions: chlorocebus sabaeus; procedure, shortened: as §3
[9] = Selectivity index, ratio of CC50 for mouse J774 cells to IC50 for Leishmania donovani MHOM/IN/80/DD8 amastigote forms infected in mouse J774 cells; assay type: toxicity, cell-based; conditions: read-out: Ratio CC50/IC50
Procedure, shortened: (§4)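 CC50: Vero or J774 cells (1×10^5/well) exposed 72 h to seven two-fold dilutions, 500–7.81 μM; MTT 2 h at 37 °C, formazan in DMSO read at 540 nm. IC50: luciferase-expressing Dd8 amastigotes in J774 macrophages (1:8), 72 h, luminescence, four-parameter Hill fit. SI = CC50/IC50, IC50 mean of three experiments.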

[10] = Selectivity index, ratio of CC50 for African green monkey Vero cells to IC50 for Leishmania donovani MHOM/IN/80/DD8 amastigote forms infected in mouse J774 cells; assay type: toxicity, cell-based; conditions: read-out: Ratio CC50/IC50; procedure, shortened: as §4
Leishmania donovani [11] = assay: Antileishmanial activity against Leishmania donovani MHOM/IN/80/DD8 promastigote forms harboring luciferase gene after 72 hrs by Steady-Glo reagent based two fold dilution assay; assay type: functional; conditions: MHOM/IN/80/DD8, 72 h
Procedure, shortened: (§5)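 Promastigotes or J774-resident amastigotes treated 72 h with six two-fold dilutions from 200 µM down to 6.25 µM. Luciferase RLU fitted by four-parameter Hill non-linear regression to derive the […] inhibitory concentration (MIC).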

Leishmania donovani [12] = assay: Antileishmanial activity against Leishmania donovani MHOM/IN/80/DD8 amastigote forms harboring luciferase gene infected in mouse J774 cells after 72 hrs by Steady-Glo reagent based two fold dilution assay; assay type: functional; conditions: MHOM/IN/80/DD8, 72 h; procedure, shortened: as §5
[13] = Cytotoxicity against mouse J774 cells assessed as cell viability […] after 72 hrs by MTT assay relative to control; assay type: cell-based; conditions: read-out: Activity; procedure, shortened: as §3
[14] = Cytotoxicity against African green monkey Vero cells assessed as cell viability up to 200 uM after 72 hrs by MTT assay relative to control; assay type: cell-based; conditions: chlorocebus sabaeus, read-out: Activity
Leishmania donovani [15] = assay: Antileishmanial activity against Leishmania donovani MHOM/IN/80/DD8 promastigote forms harboring luciferase gene at 9.59 uM up to 72 hrs by MTT assay relative to control; assay type: functional; conditions: MHOM/IN/80/DD8, 72 h
Leishmania donovani [16] = assay: Antileishmanial activity against Leishmania donovani MHOM/IN/80/DD8 amastigote forms harboring luciferase gene infected in mouse J774 cells at 7.36 uM up to 72 hrs by Giemsa staining based assay relative to control; assay type: functional; conditions: MHOM/IN/80/DD8, J774, 72 h
Procedure, shortened: (§6)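 J774 macrophages in chamber slides infected with Dd8 promastigotes (1:10 cell:parasite in methods; 1:8 in legend) for 24 h, then treated 48 and 72 h. Cells methanol-fixed, stained with 20% Giemsa. Amastigotes per 100 macrophages counted against untreated infected controls.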

Leishmania donovani [17] = assay: Antileishmanial activity against Leishmania donovani MHOM/IN/80/DD8 amastigote forms harboring luciferase gene infected in mouse J774 cells at 50 uM up to 72 hrs by Giemsa staining based assay relative to control; assay type: functional; conditions: MHOM/IN/80/DD8, J774, 72 h; procedure, shortened: as §6
Leishmania donovani [18] = assay: Antileishmanial activity against Leishmania donovani MHOM/IN/80/DD8 promastigote forms harboring luciferase gene at 6.25 to 12.5 uM up to 4 days by Steady-Glo reagent based luminescence assay; assay type: functional
Procedure, shortened: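 Log-phase luciferase promastigotes at 1.0×10^6 at 24 °C, pH 7.4, given two-fold dilutions from 200 to 6.25 µM. RLU in lysed cultures measured daily for up to 4 days to plot growth curves. Three independent experiments.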

Leishmania donovani [19] = assay: Antileishmanial activity against Leishmania donovani MHOM/IN/80/DD8 amastigote forms harboring luciferase gene infected in mouse J774 cells at 6.25 to 12.5 uM up to 4 days by Steady-Glo reagent based luminescence assay; assay type: functional, cell-based
Procedure, shortened: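 Infected J774 macrophages held at 37 °C with two-fold dilutions from 200 to 6.25 µM. Intracellular amastigote growth followed by luciferase activity in lysed macrophages, expressed as RLU, over time. Three independent experiments.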

Leishmania donovani [20] = assay: Antileishmanial activity against Leishmania donovani MHOM/IN/80/DD8 promastigote forms harboring luciferase gene at 50 uM up to 72 hrs by MTT assay relative to control; assay type: functional; conditions: MHOM/IN/80/DD8, 72 h
[21] = Stability in pH 1.2 simulated gastric fluid at 5 ug/ml after 120 mins by HPLC method
Procedure, shortened: (§7)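 Incubated in simulated gastric fluid (pH 1.2) or simulated intestinal fluid (pH 6.5); percentage remaining intact determined after 120 min.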

[22] = Stability in pH 6.5 simulated intestinal fluid at 5 ug/ml after 120 mins by HPLC method; procedure, shortened: as §7
[23] = Metabolic stability in mouse liver S9 fractions at 1 mM after 60 mins in presence of NADPH by HPLC method; assay type: ADME; conditions: read-out: Stability
[24] = Half life in mouse liver S9 fractions at 1 mM in presence of NADPH by HPLC method; assay type: ADME, tissue-based
Liver = assay: Intrinsic clearance in mouse liver S9 fractions assessed per mg protein at 1 mM in presence of NADPH by HPLC method; assay type: ADME; conditions: s9, 1000 µM
[25] = Metabolic stability in mouse liver S9 fractions assessed as rate constant for metabolism at 1 mM after 60 mins in presence of NADPH by HPLC method; assay type: ADME, tissue-based
Leishmania donovani [26] = assay: Antileishmanial activity against Leishmania donovani amastigote forms infected in Balb/c mouse assessed as inhibition of parasitic burden in liver up to 100 mg/kg, ip administered for 5 consecutive days measured on day 7 post last treatment by Giemsa staining based assay relative to control; assay type: functional
Leishmania donovani [27] = assay: Antileishmanial activity against Leishmania donovani amastigote forms infected in Balb/c mouse assessed as inhibition of parasitic burden in spleen up to 100 mg/kg, ip administered for 5 consecutive days measured on day 7 post last treatment by Giemsa staining based assay relative to control; assay type: functional
Leishmania donovani [28] = assay: Antileishmanial activity against Leishmania donovani amastigote forms infected in Balb/c mouse assessed as inhibition of parasitic burden in spleen at 200 mg/kg, ip administered for 5 consecutive days measured on day 7 post last treatment by Giemsa staining based assay relative to control; assay type: functional
Leishmania donovani [29] = assay: Antileishmanial activity against Leishmania donovani amastigote forms infected in Balb/c mouse assessed as inhibition of parasitic burden in liver at 200 mg/kg, ip administered for 5 consecutive days measured on day 7 post last treatment by Giemsa staining based assay relative to control; assay type: functional

**Q.** Which inhibition of growth at 25 µM (Leishmania donovani [1]) does the source give for COc1ccc(OC)c(C2C3=C(CC(C)(C)CC3=O)Nc3c2c(-c2c[nH]c4ccccc24)nn3-c2ccc(Cl)c(Cl)c2)c1 (stereo not given) here?
**A.** 85.9%

**Q.** And the inhibition of growth at 50 µM (Leishmania donovani [2])?
**A.** 90.6%

**Q.** And the inhibition of growth at 25 µM (Leishmania donovani [3])?
**A.** 91.5%

**Q.** What about the inhibition of growth at 50 µM (Leishmania donovani [4]) of the same molecule?
**A.** 95.8%

**Q.** And the IC50 (Leishmania donovani [5])?
**A.** 9.59 µM

**Q.** What about the IC50 (Leishmania donovani [6]) of the same molecule?
**A.** 7.36 µM

**Q.** And the CC50 at 72 h [7]?
**A.** 482 µM

**Q.** What about the CC50 at 72 h [8] of the same molecule?
**A.** 498 µM

**Q.** What about the selectivity ratio [9] of the same molecule?
**A.** 65.5

**Q.** And the selectivity ratio [10]?
**A.** 67.6

**Q.** What about the MIC (Leishmania donovani [11]) of the same molecule?
**A.** 50 µM (≈ 30.7 µg/mL)

**Q.** And the MIC (Leishmania donovani [12])?
**A.** 50 µM (≈ 30.7 µg/mL)

**Q.** And the viability at 72 h [13]?
**A.** > 95%

**Q.** What about the viability at 72 h [14] of the same molecule?
**A.** > 95%

**Q.** What about the inhibition at 9.59 µM (Leishmania donovani [15]) of the same molecule?
**A.** > 95%

**Q.** And the inhibition at 7.36 µM (Leishmania donovani [16])?
**A.** > 93%

**Q.** What about the inhibition at 50 µM (Leishmania donovani [17]) of the same molecule?
**A.** > 93%

**Q.** What about the Activity (Leishmania donovani [18]) of the same molecule?
**A.** Active

**Q.** And the Activity (Leishmania donovani [19])?
**A.** Active

**Q.** What about the inhibition at 50 µM (Leishmania donovani [20]) of the same molecule?
**A.** > 95%

**Q.** And the Stability [21]?
**A.** 75%

**Q.** What about the Stability [22] of the same molecule?
**A.** 58%

**Q.** What about the remaining at 1 h, 1000 µM [23] of the same molecule?
**A.** 31%

**Q.** What about the half-life at 1000 µM [24] of the same molecule?
**A.** 40 min

**Q.** And the CLH (Liver)?
**A.** 34.65 µL/min

**Q.** And the k el at 1 h, 1000 µM [25]?
**A.** 0.000283 s⁻¹

**Q.** What about the “inhibition (INH)” value (Leishmania donovani [26]) of the same molecule?
**A.** >50%

**Q.** And the “inhibition (INH)” value (Leishmania donovani [27])?
**A.** >50%

**Q.** And the Imax (Leishmania donovani [28])?
**A.** 68%

**Q.** And the Imax (Leishmania donovani [29])?
**A.** 62%

Reference: ChEMBL document CHEMBL3992522, “Antileishmanial Activity of Pyrazolopyridine Derivatives and Their Potential as an Adjunct Therapy with Miltefosine” (J Med Chem, 2017)
